Source: ChEMBL document CHEMBL3525900, “Pharmacokinetics, distribution, and metabolism of [14C]sunitinib in rats, monkeys, and humans” (Drug Metab Dispos, 2012)

Assays:
Conditions in all cases: in vivo
[1] = Drug excretion in urine of female Sprague-Dawley rat treated with [14C]sunitinib at 5 mg/kg, iv administered as single dose by liquid scintillation counting; format: ADME, organism-based; design: dose 5 mg/kg, dosed compound name [14C]Sunitinib, route intravenous
Method in brief: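 Five female rats given a single tail-vein bolus of [14C]sunitinib L-malate, 5 mg/kg free base equivalents (50 µCi/kg). Urine and feces collected over 0-72 h into dry-ice cooled containers. Urine counted directly by liquid scintillation; feces homogenized and combusted in oxygen before counting. Expired air also monitored.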

[2] = Drug excretion in feces of female cynomolgus monkey treated with [14C]sunitinib at 6 mg/kg, po administered as single dose by liquid scintillation counting; format: ADME, organism-based, Macaca fascicularis; design: dose 6 mg/kg, dosed compound name [14C]Sunitinib, route oral
Method in brief: (§1)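 Cynomolgus monkeys given one oral gavage dose of [14C]sunitinib L-malate, 6 mg/kg (37 µCi/kg). Urine collected at 0-4, 4-8 and 8-24 h, feces at 0-8 and 8-24 h, then both daily to 14 days; samples stored at -80 °C. Duplicate urine aliquots counted by liquid scintillation; homogenized feces combusted before counting.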

[3] = Drug excretion in urine of female cynomolgus monkey treated with [14C]sunitinib at 6 mg/kg, po administered as single dose by liquid scintillation counting; format: ADME, organism-based, Macaca fascicularis; design: dose 6 mg/kg, dosed compound name [14C]Sunitinib, route oral; method in brief: as §1
[4] = Drug excretion in feces of male cynomolgus monkey treated with [14C]sunitinib at 6 mg/kg, po administered as single dose by liquid scintillation counting; format: ADME, organism-based, Macaca fascicularis; design: dose 6 mg/kg, dosed compound name [14C]Sunitinib, route oral; method in brief: as §1
[5] = Drug excretion in urine of male cynomolgus monkey treated with [14C]sunitinib at 6 mg/kg, po administered as single dose by liquid scintillation counting; format: ADME, organism-based, Macaca fascicularis; design: dose 6 mg/kg, dosed compound name [14C]Sunitinib, route oral; method in brief: as §1
[6] = Drug excretion in urine of female Sprague-Dawley rat treated with [14C]sunitinib at 15 mg/kg, po administered as single dose by liquid scintillation counting; format: ADME, organism-based; design: dose 15 mg/kg, dosed compound name [14C]Sunitinib, route oral
Method in brief: (§2)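 Female and male rats given one oral gavage dose, 15 mg/kg free base equivalents (50 µCi/kg). Urine and feces collected on dry ice, protected from light, over 0-4, 4-8 and 8-24 h, then daily to 72 h. Urine aliquots counted by liquid scintillation; homogenized feces combusted in oxygen before counting. Counts 5 min, external quench correction.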

[7] = Drug excretion in urine of male Sprague-Dawley rat treated with [14C]sunitinib at 15 mg/kg, po administered as single dose by liquid scintillation counting; format: ADME, organism-based; design: dose 15 mg/kg, dosed compound name [14C]Sunitinib, route oral; method in brief: as §2
[8] = Drug excretion in urine of human treated with [14C]sunitinib at 50 mg, po administered as single dose by liquid scintillation counting
[9] = Drug excretion in feces of human treated with [14C]sunitinib at 50 mg, po administered as single dose by liquid scintillation counting

Row | Compound recovery [1] [%] | Compound recovery [2] [%] | Compound recovery [3] [%] | Compound recovery [4] [%] | Compound recovery [5] [%] | Compound recovery [6] [%] | Compound recovery [7] [%] | Compound recovery [8] | Compound recovery [9] | SMILES
1 | 0.7 | 2.6 | 0.2 | 3.2 | < 0.1 | 1.5 | 0.3 | metabolite_not_detected |  | CC[N+]([O-])(CC)CCNC(=O)c1c(C)[nH]c(/C=C2\C(=O)Nc3ccc(F)cc32)c1C
2 |  | 1 |  | 1.5 |  |  |  |  | metabolite_not_detected | CCN(CC)CCNC(=O)c1c(C)[nH]c(CC2C(=O)Nc3ccc(F)cc32)c1C (stereo unspecified)
3 |  | 0.8 |  | 1 |  |  |  |  | metabolite_not_detected | CCNCC(O)NC(=O)c1c(C)[nH]c(/C=C2\C(=O)Nc3ccc(F)cc32)c1C (stereo unspecified)
4 |  | 29.3 |  | 30.7 |  |  |  |  |  | CCNCCNC(=O)c1c(C)[nH]c(C=C2C(=O)Nc3ccc(F)cc32)c1C (mixture of isomers)
